KCNK3 block – human KCNK3 channel inhibition, primary screen; O14649; CHO-KCNK3 thallium flux, FluxOR fluorescence; stronger effect = lower value; B-score at 10 µM; actives 0.84% (n = 340,000); AID 602410;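 active = B-score under library mean minus 4 SD, starting fluorescence ratio at most library mean plus 5 SD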;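 note: more negative B-score means stronger inhibition of thallium flux through KCNK3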
KCNQ1 pot – potentiators or activators of human KCNQ1 potassium channel. B-score at 10 µM. P51787. actives 0.35% (n = 310,000). CHO-K1 KCNQ1, thallium flux FluxOR fluorescence; stronger effect = higher value. AID 2648;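 active = fluorescence ratio B-score, a plate-corrected score, at least three library SD, with initial intensity B-score within 5 SD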
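System: Stable KCNQ1 CHO-K1 line | Incubation: 90 min dye loading and 20 min compound exposure, both at room temperature | Measure: Ratio B score | Medium: Assay buffer for compound exposure, DMSO matched across wells | Compound dosing: Single-concentration screen | Probe or stimulus: K+/Tl+ depolarizing stimulus | Measured by: Kinetic FluxOR fluorescence, 10 s baseline plus 110 s post-stimulus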
KCNQ1 inh – inhibitors of human KCNQ1 potassium channel; CHO-K1 KCNQ1, FluxOR thallium flux fluorescence; stronger effect = higher value; B-score at 10 µM; AID 2642; actives 1.3% (n = 310,000); P51787;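 active = compounds whose thallium flux B-score, printed positive for inhibition, exceeds three library SD while starting fluorescence stays within three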;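 note: channel opened by potassium depolarization with thallium stimulus after 20 min compound exposure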
hERG protect – hERG (human) protection from proarrhythmic block | CHO-hERG, FluxOR thallium flux, dofetilide IC70 present | actives 0.51% (n = 310,000) | activation (rescue from dofetilide block), less the hit threshold, % at 10 µM;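 active = activation above the mean of controls blocked by dofetilide plus 5 SD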;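 note: thallium influx through hERG after potassium depolarization seen as dye fluorescence rise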
Target sequence (Q12809 whole entry, looked up): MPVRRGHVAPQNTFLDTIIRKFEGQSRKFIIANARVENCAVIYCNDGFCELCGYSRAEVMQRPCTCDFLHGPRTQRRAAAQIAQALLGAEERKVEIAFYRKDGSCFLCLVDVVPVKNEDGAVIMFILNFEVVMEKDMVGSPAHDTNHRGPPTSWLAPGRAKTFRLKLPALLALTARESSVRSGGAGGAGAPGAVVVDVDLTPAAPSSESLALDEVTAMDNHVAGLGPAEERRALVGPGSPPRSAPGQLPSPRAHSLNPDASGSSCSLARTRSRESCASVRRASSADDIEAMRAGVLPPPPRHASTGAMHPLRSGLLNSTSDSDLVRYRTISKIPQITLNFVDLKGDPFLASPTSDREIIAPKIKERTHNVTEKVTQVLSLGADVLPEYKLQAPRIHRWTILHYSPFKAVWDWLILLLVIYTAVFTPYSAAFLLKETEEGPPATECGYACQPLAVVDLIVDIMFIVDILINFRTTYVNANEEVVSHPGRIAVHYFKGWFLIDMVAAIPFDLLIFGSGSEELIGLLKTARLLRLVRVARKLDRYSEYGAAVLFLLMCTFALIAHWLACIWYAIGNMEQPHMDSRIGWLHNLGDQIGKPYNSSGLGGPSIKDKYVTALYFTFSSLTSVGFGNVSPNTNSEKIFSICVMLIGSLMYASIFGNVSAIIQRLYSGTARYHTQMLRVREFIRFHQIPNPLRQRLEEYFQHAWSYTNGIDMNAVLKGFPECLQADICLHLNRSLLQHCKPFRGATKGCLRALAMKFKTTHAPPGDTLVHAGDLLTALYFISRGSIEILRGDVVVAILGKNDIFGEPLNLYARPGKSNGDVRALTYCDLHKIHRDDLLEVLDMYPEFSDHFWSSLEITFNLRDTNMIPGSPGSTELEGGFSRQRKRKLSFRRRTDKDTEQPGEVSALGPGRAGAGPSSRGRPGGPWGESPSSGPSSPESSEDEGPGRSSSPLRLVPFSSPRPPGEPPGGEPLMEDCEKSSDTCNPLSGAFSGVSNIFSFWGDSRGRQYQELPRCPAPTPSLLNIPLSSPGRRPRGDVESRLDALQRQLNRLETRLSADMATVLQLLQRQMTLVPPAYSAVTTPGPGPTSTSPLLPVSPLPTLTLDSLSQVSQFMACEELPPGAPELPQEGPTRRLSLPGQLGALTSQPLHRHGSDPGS
Kir21 block – inhibitors of mouse Kir2.1 inward-rectifier potassium channel | P35561 | HEK293-Kir2.1, FluxOR thallium flux fluorescence; stronger effect = lower value | B-score at 10 µM | actives 0.85% (n = 310,000);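 active = fluorescence ratio B-score at or below minus 3 SD of library scores, with starting-brightness B-score within 2 SD, cut at about -4.2 in these data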;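 note: channel flux triggered by added potassium and thallium sulfate stimulus; B-score of peak minus minimum fluorescence over baseline after thallium stimulus; more negative B-score means stronger Kir2.1 block with less thallium influx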
KCNK9 block – human KCNK9 channel inhibition | Q9NPC2 | HEK293 KCNK9, FluxOR thallium flux fluorescence; stronger effect = lower value | AID 488922 | B-score at 10 µM | actives 1.2% (n = 310,000);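 active = ratio B-score over 3 SD below the library mean, with starting fluorescence within 5 SD of its mean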;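 note: negative B-score means less thallium flux so channel inhibition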
KCNK9 inh conf – human KCNK9 inhibitor confirmation; HEK293 KCNK9 cells, FluxOR thallium flux fluorescence; inhibition, % at 10 µM; AID 492992; shares compounds with KCNK9 block; actives 43% (n = 4,900);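 active = thallium signal inhibited by more than 5 SD of the compound-free buffer control wells, on both duplicate plates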;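 note: 0% = assay buffer control wells without compound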
Kir2-1 spec – tests whether KCNK9 modulators also affect mouse Kir2.1; shares compounds with KCNK9 block; Kir2.1 cells, FluxOR thallium flux fluorescence; inhibition, % at 10 µM; actives 4% (n = 4,900); AID 492993;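 active = thallium signal drop more than 5 SD beyond the mean of the no-compound control wells, seen in both duplicate plates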;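 note: signal is fluorescence rise after thallium addition divided by baseline fluorescence; plate controls were assay buffer only for no effect and full block by chlorpromazine control for full effect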
KCNK9 uninduced – non-induced cell nonspecific activity of KCNK9 modulators; shares compounds with KCNK9 block; non-induced KCNK9-HEK293, FluxOR thallium flux; actives 40% (n = 4,900); inhibition, % at 10 µM;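 active = thallium signal drop beyond 5 SD of the untreated control mean, on both duplicate plates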;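 note: plate controls were buffer only IC0 wells for no effect and SID17386958 at its maximal inhibitory level for full effect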
The depositor's hits bear a star; i = inactive; / = no result given. In the library only some 3.7% were active in any assay of this set; here they are far more common.

SMILES	KCNK3 block	KCNQ1 pot	KCNQ1 inh	hERG protect	Kir21 block	KCNK9 block	KCNK9 inh conf	Kir2-1 spec	KCNK9 uninduced
CCOC(=O)c1c(-c2ccccc2)csc1NC(=O)CSc1nc(C)cc(C)n1	i	i	i	-9.9	0.33	i	i	i	i
COc1ccccc1NC(=O)C(C)OC(=O)C1CCN(S(=O)(=O)c2ccc(C)c(C)c2)CC1 (stereo not given)	i	i	i	-11.6	-0.3	i	/	/	/
Cc1ccc(C(C)NC(=O)c2cc3cc(Br)ccc3oc2=N)cc1 (stereo not given)	i	i	7*	-21.5	-1.52	i	i	i	i
CCOC(=O)c1c(C)[nH]c(C(=O)NCc2ccco2)c1C	/	i	i	-2.5	-0.06	i	/	/	/
CC(C(=O)N1CCc2ccccc21)N1CCN(c2cccc(C(F)(F)F)c2)CC1 (stereo not given)	i	i	i	-9.5	0.24	i	i	i	i
COn1c(SCc2ccc(Cl)cc2)nc2ccccc2c1=O	i	i	i	-21.1	0.15	-18*	66.5%*	i	34.0%*
CCN(CC)C(=O)CN1CCN(Cc2ccc3c(c2)OCO3)CC1	i	i	i	-5.8	0.2	i	/	/	/
CCC(=O)c1ccc(OCC(O)CNC(C)c2ccccc2)cc1 (stereo not given)	i	i	i	-4.1	-1.66	i	/	/	/
O=C(NN1C(=O)c2ccc(-c3ccc4c(c3)C(=O)N(NC(=O)c3cccnc3)C4=O)cc2C1=O)c1cccnc1	i	i	i	-6.4	0.39	i	/	/	/
Cc1ccc(CN2CCSc3ccc(C(=O)NC4CCN(Cc5ccccc5)CC4)cc32)cc1	i	i	7*	-21.5	-0.49	i	i	i	i
CCOc1cc(C(=O)NC(C)CCc2ccccc2)cc(OCC)c1OCC (stereo not given)	i	i	i	-4.5	-1.21	i	i	i	i
Nc1c(Cl)cc(C2=NCCn3c2c2ccc(C(F)(F)F)cc2[n+]3[O-])cc1Cl	i	i	i	-8.9	0.48	i	/	/	/
O=[N+]([O-])c1ccc(Cl)cc1CNc1ccc(F)c(F)c1	i	i	i	-12.1	-1.46	-8.46*	33.0%*	i	27.0%*
Cc1ccc(S(=O)(=O)Oc2ccc(/C=C3\C(=N)N4N=C(S(C)(=O)=O)SC4=NC3=O)cc2)cc1	i	i	i	-12.0	0.05	i	i	i	i
CCOc1ccccc1N1CCN(Cc2ccc(Br)s2)CC1	i	i	i	-7.8	-0.23	i	i	i	i
CCOc1nc(NCCO)nc(Nc2cc(Cl)ccc2OC)n1	i	i	i	-14.0	-0.05	i	/	/	/
COc1ccccc1NC(=O)c1ccc(-c2ccc(Br)cc2)o1	i	i	i	-2.5	1.83	-10.7*	33.0%*	i	30.5%*
Cc1csc(NC(=O)c2cc(-c3ccccc3)nc3ccccc23)n1	i	i	i	-11.8	0.28	-9.76*	41.5%*	i	39.5%*
Cc1ccnc(NC(=S)N2CCN(c3cccc(C(F)(F)F)c3)CC2)c1	i	i	i	-15.6	-0.43	i	i	i	i
Cc1ccc(N2C(=O)N(Cc3ccccc3C)c3ccccc3S2(=O)=O)cc1	i	i	i	-11.5	1.23	i	/	/	/
CCn1c(=O)c2cc(C(=O)N(C)c3ccc(OC)cc3OC)sc2c2ccccc21	i	i	i	-9.8	0.69	i	/	/	/
N#C/C(=C/c1ccc(N2CCCCCC2)o1)c1ccc(F)cc1	-10.6*	i	i	-13.6	0.43	-9.25*	58.5%*	i	70.5%*
O=S(=O)(NC1CC1)c1ccc(Br)cc1N1CCC[C@H]1CO	i	/	/	/	/	/	/	/	/
O=C1CCCCC1CCc1ccncc1 (stereo not given)	i	/	/	/	/	/	/	/	/
C(=N\N(Cc1ccccc1)c1ccccc1)/c1ccco1	i	i	i	-13.5	-0.27	-8.09*	i	i	42.0%*
SMILES	KCNK3 block	KCNQ1 pot	KCNQ1 inh	hERG protect	Kir21 block	KCNK9 block	KCNK9 inh conf	Kir2-1 spec	KCNK9 uninduced
CC1(c2ccccc2)NC(=O)N(CC(=O)N2CCN(S(=O)(=O)c3c(F)cccc3F)CC2)C1=O (stereo not given)	i	/	/	/	/	/	/	/	/
Cn1c(CCCOc2ccc(Cl)cc2Cl)nnc1SCC(=O)Nc1cccc(F)c1	i	i	i	-6.6	-0.77	i	/	/	/
CCOC(=O)c1c(NC(=O)c2cccs2)sc(C(=O)N(C)C)c1C	i	i	i	-6.7	-0.87	i	/	/	/
C[C@@H](Oc1ccccc1)c1nnn(Cc2ccccc2)c1-c1c([C@@H](C)Oc2ccccc2)nnn1Cc1ccccc1	/	i	i	-7.6	0	-11.7*	i	i	35.5%*
C/C(=N\N1CCN(C2c3ccccc3-c3ccccc32)CC1)c1cccnc1	i	i	i	-6.3	0.28	i	/	/	/
CCOC(=O)C1=C(C)NC(C)=C(C(=O)OCC)C1/C=C/c1ccccc1	i	i	i	-16.0	-0.53	i	/	/	/
COC(=O)/C(=C\c1cc(OC)c(OC)c(OC)c1)c1nc2ccccc2[nH]1	i	i	i	-8.1	-1.26	i	/	/	/
COC(=O)c1cc(NC(=O)CN(c2ccccc2OC)S(=O)(=O)c2ccccc2)ccc1Cl	i	i	i	-7.2	-1.7	-14.9*	64.5%*	i	i
N#CC1=C(N)N(c2ccc(F)cc2)C2=C(C1c1ccc(O)cc1)S(=O)(=O)CC2 (stereo not given)	i	/	/	/	/	/	/	/	/
O=C(CSc1nc2ccccc2c2c1CCCC2)N1CCOCC1	i	i	i	-12.7	-0.99	i	i	i	i
FC(F)(F)c1ccccc1-n1ccnc1	i	/	/	/	/	/	/	/	/
N#Cc1c(-c2ccc(Cl)cc2)ccnc1N1CCOCC1	i	i	i	-17.0	0	i	/	/	/
O=C(Nc1ccc(C(=O)N2CCOCC2)cc1)C1CC1	i	/	/	/	/	/	/	/	/
COC(=O)c1ccccc1NC(=O)C1CCCN(S(=O)(=O)c2ccccc2)C1 (stereo not given)	i	i	i	-8.5	-0.4	i	i	i	i
